Tests used:
Format in all cases: functional
SK-MEL-5 = assay: Cytotoxicity against human SK-MEL-5 cells by SRB assay
Procedure, shortened: (§1)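 NCI-60 panel screen; 5-dose testing giving GI50 per cell line, plus a single 10 µM one-dose test. Method details not given beyond the NCI screen.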

OVCAR-3 [1] = assay: Cytotoxicity against human OVCAR3 cells by SRB assay; procedure, shortened: as §1
DU-145 [2] = assay: Cytotoxicity against human DU145 cells by SRB assay
Procedure, shortened: (§2)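 Measured in the NCI-60 human tumour cell line panel using five-dose testing. Growth was recorded at each dose for each cell line, and a GI50 was derived for each line.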

MOLT-4 = assay: Cytotoxicity against human MOLT4 cells assessed as cell growth at 0.005 uM by SRB assay; conditions: read-out: Activity
HCT-15 = assay: Cytotoxicity against human HCT15 cells assessed as cell growth at 0.005 uM by SRB assay; conditions: read-out: Activity; procedure, shortened: as §2
M14 = assay: Cytotoxicity against human M14 cells assessed as cell growth at 0.005 uM by SRB assay; conditions: read-out: Activity
UACC-62 [3] = assay: Cytotoxicity against human UACC62 cells assessed as cell growth at 0.005 uM by SRB assay; conditions: read-out: Activity
CAKI-1 = assay: Cytotoxicity against human Caki1 cells assessed as cell growth at 0.005 uM by SRB assay; conditions: read-out: Activity
UO-31 = assay: Cytotoxicity against human UO31 cells assessed as cell growth at 0.005 uM by SRB assay; conditions: read-out: Activity
T47D [4] = assay: Cytotoxicity against human T47D cells assessed as cell growth at 0.005 uM by SRB assay; conditions: read-out: Activity
CCRF-CEM = assay: Cytotoxicity against human CCRF-CEM cells assessed as cell growth at 0.05 uM by SRB assay; conditions: read-out: Activity
SF-295 = assay: Cytotoxicity against human SF295 cells assessed as cell growth at 0.05 uM by SRB assay; conditions: read-out: Activity
UACC-62 [5] = assay: Cytotoxicity against human UACC62 cells assessed as cell growth at 0.05 uM by SRB assay; conditions: read-out: Activity
IGROV-1 = assay: Cytotoxicity against human IGROV1 cells assessed as cell growth at 0.05 uM by SRB assay; conditions: read-out: Activity; procedure, shortened: as §2
T47D [6] = assay: Cytotoxicity against human T47D cells assessed as cell growth at 0.05 uM by SRB assay; conditions: read-out: Activity
HOP-92 = assay: Cytotoxicity against human HOP92 cells assessed as cell growth at 0.5 uM by SRB assay; conditions: read-out: Activity; procedure, shortened: as §2
SF-539 = assay: Cytotoxicity against human SF539 cells assessed as cell growth at 0.5 uM by SRB assay; conditions: read-out: Activity
OVCAR-3 [7] = assay: Cytotoxicity against human OVCAR3 cells assessed as cell growth at 0.5 uM by SRB assay; conditions: read-out: Activity
A498 [8] = assay: Cytotoxicity against human A498 cells assessed as cell growth at 0.5 uM by SRB assay; conditions: read-out: Activity
PC-3 = assay: Cytotoxicity against human PC3 cells assessed as cell growth at 0.5 uM by SRB assay; conditions: read-out: Activity
HOP-62 = assay: Cytotoxicity against human HOP62 cells assessed as cell growth at 5 uM by SRB assay; conditions: read-out: Activity; procedure, shortened: as §2
NCI-H460 [9] = assay: Cytotoxicity against human NCI-H460 cells assessed as cell growth at 5 uM by SRB assay; conditions: read-out: Activity
COLO 205 = assay: Cytotoxicity against human COLO205 cells assessed as cell growth at 5 uM by SRB assay; conditions: read-out: Activity
SNB-75 = assay: Cytotoxicity against human SNB75 cells assessed as cell growth at 5 uM by SRB assay; conditions: read-out: Activity
SK-MEL-28 = assay: Cytotoxicity against human SK-MEL-28 cells assessed as cell growth at 5 uM by SRB assay; conditions: read-out: Activity
A498 [10] = assay: Cytotoxicity against human A498 cells assessed as cell growth at 5 uM by SRB assay; conditions: read-out: Activity
DU-145 [11] = assay: Cytotoxicity against human DU145 cells assessed as cell growth at 5 uM by SRB assay; conditions: read-out: Activity; procedure, shortened: as §2
MDA-MB-231 = assay: Cytotoxicity against human MDA-MB-231/ATCC cells assessed as cell growth at 5 uM by SRB assay; conditions: read-out: Activity
NCI-H460 [12] = assay: Cytotoxicity against human NCI-H460 cells assessed as cell growth at 50 uM by SRB assay; conditions: read-out: Activity
[13] = read-out: pLC50 (the source's name) (converted)
[14] = read-out: LC50 (the source's name)

Q: `COc1cc([C@@H]2c3cc4c(cc3[C@@H](NC(=O)CN3CCN(CCCCCCCCCCN5CCN(CC(=O)N[C@@H]6c7cc8c(cc7[C@@H](c7cc(OC)c(O)c(OC)c7)[C@H]7C(=O)OC[C@@H]76)OCO8)CC5)CC3)[C@H]3COC(=O)[C@H]23)OCO4)cc(OC)c1O` was tested. Which CC50 (SK-MEL-5; [13]) did it give?
A: 35.5 µM

Q: What about the TGI (SK-MEL-5; read-out: pTGI (converted)) of the same compound?
A: 13.5 µM

Q: And the GI50 (OVCAR-3 [1]; read-out: GI50)?
A: 1.81 µM

Q: What about the CC50 (OVCAR-3 [1]; [14]) of the same compound?
A: 49.9 µM

Q: And the TGI (OVCAR-3 [1]; read-out: TGI)?
A: 13.8 µM

Q: What about the GI50 (OVCAR-3 [1]; read-out: pGI50 (converted)) of the same compound?
A: 1.82 µM

Q: What about the CC50 (OVCAR-3 [1]; [13]) of the same compound?
A: 50.1 µM

Q: And the TGI (OVCAR-3 [1]; read-out: pTGI (converted))?
A: 13.8 µM

Q: What about the GI50 (DU-145 [2]; read-out: GI50) of the same compound?
A: 0.153 µM

Q: What about the CC50 (DU-145 [2]; [14]) of the same compound?
A: 14.6 µM

Q: What about the TGI (DU-145 [2]; read-out: TGI) of the same compound?
A: 2.89 µM

Q: What about the GI50 (DU-145 [2]; read-out: pGI50 (converted)) of the same compound?
A: 0.151 µM

Q: What about the CC50 (DU-145 [2]; [13]) of the same compound?
A: 14.5 µM

Q: What about the TGI (DU-145 [2]; read-out: pTGI (converted)) of the same compound?
A: 2.88 µM

Q: And the growth at 0.005 µM (MOLT-4)?
A: 88%

Q: And the growth at 0.005 µM (HCT-15)?
A: 99%

Q: And the growth at 0.005 µM (M14)?
A: 94%

Q: And the growth at 0.005 µM (UACC-62 [3])?
A: 91%

Q: And the growth at 0.005 µM (CAKI-1)?
A: 93%

Q: What about the growth at 0.005 µM (UO-31) of the same compound?
A: 86%

Q: And the growth at 0.005 µM (T47D [4])?
A: 94%

Q: What about the growth at 0.05 µM (CCRF-CEM) of the same compound?
A: 62%

Q: And the growth at 0.05 µM (SF-295)?
A: 88%

Q: And the growth at 0.05 µM (UACC-62 [5])?
A: 90%

Q: What about the growth at 0.05 µM (IGROV-1) of the same compound?
A: 83%

Q: What about the growth at 0.05 µM (T47D [6]) of the same compound?
A: 81%

Q: What about the growth at 0.5 µM (HOP-92) of the same compound?
A: 21%

Q: What about the growth at 0.5 µM (SF-539) of the same compound?
A: 13%

Q: What about the growth at 0.5 µM (OVCAR-3 [7]) of the same compound?
A: 63%

Q: And the growth at 0.5 µM (A498 [8])?
A: 51%

Q: What about the growth at 0.5 µM (PC-3) of the same compound?
A: 61%

Q: And the growth at 5 µM (HOP-62)?
A: -73%

Q: What about the growth at 5 µM (NCI-H460 [9]) of the same compound?
A: 33%

Q: What about the growth at 5 µM (COLO 205) of the same compound?
A: -13%

Q: And the growth at 5 µM (SNB-75)?
A: -12%

Q: What about the growth at 5 µM (SK-MEL-28) of the same compound?
A: 64%

Q: And the growth at 5 µM (A498 [10])?
A: -9%

Q: What about the growth at 5 µM (DU-145 [11]) of the same compound?
A: -7%

Q: And the growth at 5 µM (MDA-MB-231)?
A: -45%

Q: What about the growth at 50 µM (NCI-H460 [12]) of the same compound?
A: -81%

From ChEMBL document CHEMBL3588757, “Structure-based design, synthesis and biological testing of piperazine-linked bis-epipodophyllotoxin etoposide analogs” (Bioorg Med Chem, 2015)
